# Screens from PubChem BioAssay.
# In the library only some 1.5% were active in any assay of this set; here they are far more common.
# Pyk2 oligo antag: Pyk2 (human) oligomerization antagonism; Q14289; Q293 cells, Pyk2 FERM NanoBiT luminescence; hits give low values; z-score (the deposit names both 25 µM and 10 µM); 0.83% of 99,000 active;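 active = Z-score of -3 or lower, scaled per plate to the spread of control and sample wells; inactive = z-score above -3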;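 also: negative z-score means lost luminescence so less FERM oligomerization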
# HEK293 NFkB inh: inhibitors of the PMA/ionomycin-induced NF-kB reporter in HEK293 cells. HEK-293 NF-kB luciferase reporter, luminescence. inhibition, % at 3 µM. 0.21% of 62,000 active. AID 465;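 active = inhibition above the mean of all tested compounds plus 3 SD, cut at about 40% in these data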;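 also: 0% = stimulated DMSO wells and 100% = 10 µM reference inhibitor 5653914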
#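 Timing: 1 h pretreatment, 16 h stimulation, 37 °C; system: HEK-293 cells with stable firefly luciferase reporter driven by four HIV NF-kB elements; doses: 3 µM once, 0.30% DMSO; measured by: luciferase luminescence; control set: DMSO and 10 µM reference inhibitor; repeats: single test; reagent: PMA plus ionomycin mix as NF-kB-activating stimulus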
# AP complement: orthogonal test for alternative complement pathway inhibitors. Human serum alternative complement pathway, LPS-coated ELISA, C3 deposition; tested in compound mixtures. inhibition, % at 5 µM. 0.08% of 62,000 active. AID 1235;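 active = inhibition above 30% in each of the two pooled mixtures holding the compound, so the lower value exceeds 30%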;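 also: 0% = serum in Mg-EGTA without compound and 100% = EDTA serum blank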
#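 Test system: human serum complement alternative pathway, C3 deposition onto LPS / Medium: Mg2+-EGTA GVB++ buffer containing human serum at 1:15 dilution / Probe or stimulus: Plate-bound LPS / Times: 1 h at 37 °C / Signal: ELISA with HRP anti-human C3 antibody, TMB substrate, absorbance 450 nm / Measure: percent inhibition / Repeats: two pool placements per compound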
# PLK1 inh: PLK1 (human) kinase inhibition; 0.53% of 97,000 active; recombinant PLK1 kinase, TR-FRET peptide phosphorylation; inhibition, % at 10 µM;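 active = inhibition of 50% or more in the single-concentration screen; inactive = inhibition below 50%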;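 also: 0% = DMSO max control and 100% = H-89 dihydrochloride min control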
# Target sequence (P53350 whole entry, looked up): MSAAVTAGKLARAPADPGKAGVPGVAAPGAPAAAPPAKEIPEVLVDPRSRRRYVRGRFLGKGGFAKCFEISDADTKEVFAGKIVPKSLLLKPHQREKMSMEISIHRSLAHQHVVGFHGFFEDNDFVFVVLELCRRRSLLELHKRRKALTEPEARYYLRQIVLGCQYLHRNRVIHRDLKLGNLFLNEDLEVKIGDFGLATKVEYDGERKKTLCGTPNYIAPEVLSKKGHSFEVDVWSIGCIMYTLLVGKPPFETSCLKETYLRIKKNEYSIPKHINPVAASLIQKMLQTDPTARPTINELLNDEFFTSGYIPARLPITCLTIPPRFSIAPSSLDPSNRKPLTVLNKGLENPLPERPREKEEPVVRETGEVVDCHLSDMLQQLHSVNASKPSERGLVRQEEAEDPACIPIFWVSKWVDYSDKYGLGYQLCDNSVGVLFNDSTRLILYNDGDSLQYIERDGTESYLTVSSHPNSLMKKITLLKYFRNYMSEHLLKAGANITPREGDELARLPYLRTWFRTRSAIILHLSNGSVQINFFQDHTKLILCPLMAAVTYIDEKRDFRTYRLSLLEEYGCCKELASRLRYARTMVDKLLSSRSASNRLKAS
# PLK1 PBD inh: inhibitors of human Plk1 polo box domain binding; P53350; Plk1 PBD phosphopeptide binding, fluorescence polarization; inhibition, %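 (tested at about 20 µM)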; 0.13% of 97,000 active; AID 693; in the data active = inhibition above about 34%, passing the limit was not always enough
# HePTP inh: inhibitors of human HePTP phosphatase; recombinant HePTP phosphatase activity, OD absorbance; inhibition, % at 20 µM; 0.64% of 110,000 active; AID 521; in the data active = inhibition above about 50%;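 also: plate controls were vehicle for no effect and reference inhibitor for full effect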
# The depositor's hits bear a star; / = no result given.
SMILES,Pyk2 oligo antag,HEK293 NFkB inh,AP complement,PLK1 inh,PLK1 PBD inh,HePTP inh
O=C(O)c1ccc2c(c1)C1C=CCC1C(c1cccc([N+](=O)[O-])c1)N2 (centres undefined),/,/,/,/,/,102*
COc1ccc(OC)c(/C=C(/C#N)C(=O)Nc2cccc(Br)c2)c1,/,/,/,/,/,3
Cc1c(O)nc(Nc2nc(C)c3ccccc3n2)[nH]c1=O,/,/,/,/,/,-5
CC1CCN(c2nc3ccc(C(=O)O)cc3s2)CC1,1.1,83*,11,/,/,6
COc1ccccc1C(=O)N1CCN(c2ccccn2)CC1,1.1,12,8,-3,-5,8
CC(C)CCNC(=O)C(c1ccco1)N(Cc1cccs1)C(=O)Cn1nnc2ccccc21 (centres undefined),-3.1*,14,5,/,/,4
Cc1[nH]nc2c1C(c1ccoc1)C(C#N)=C(N)O2 (centres undefined),0.77,14,-1,55*,9,-6
O=C1/C(=C/c2cc([N+](=O)[O-])ccc2Cl)SC(=S)N1c1ccccc1,/,/,/,/,/,2
O=C(c1ccc(Br)o1)N1CCN(c2ccc([N+](=O)[O-])cc2)CC1,/,/,/,/,/,103*
Cc1ccc(-c2nnc(SCC(=O)Nc3nccs3)n2N)cc1,-0.24,/,/,63*,-21,/
O=C(CSc1nnc2scc(-c3ccccc3)n12)c1ccc2c(c1)OCCO2,/,-3,8,59*,-26,2
O=C1CC(N2CCCCC2)C(=O)N1Cc1ccccc1 (centres undefined),/,/,/,/,/,4
O=C(N/N=C/c1cccs1)c1cc(-c2ccc(Cl)cc2)n[nH]1,/,/,/,/,/,-5
N#CC1=C2SCC(O)(c3ccccc3)N2C(=O)CC1c1cccs1 (centres undefined),-1,48*,14,3,-11,5
CC(C)Oc1ccc(-c2nc3sc4c(c3c(=O)[nH]2)CCCC4)cc1,/,/,/,/,/,12
CCOC(=O)c1[nH]c(=O)[nH]c1Cn1ccnc1,/,/,/,/,/,-15
CC(C)CN(CC(C)C)C(=O)/C=C/c1ccccc1,/,/,/,/,/,35
COc1cc(C(=O)NC(NC(=S)Nc2cccc([N+](=O)[O-])c2)C(Cl)(Cl)Cl)cc(OC)c1OC (centres undefined),/,/,/,/,/,2
CCOC(=O)c1ccc(NC(=O)C2CCN(S(=O)(=O)CC)CC2)cc1,0.73,7,6,-4,0,4
O=C(N/N=C/c1ccc(OC(=O)c2ccc(Br)cc2)cc1)c1cccc([N+](=O)[O-])c1,/,/,/,/,/,52*
O=c1c(-c2ccccc2)c(C(F)(F)F)oc2cc(O)ccc12,/,/,/,/,/,-13
Brc1ccc(/C=N/c2ncn[nH]2)cc1,/,/,/,/,/,-13
O=C(COc1ccccc1[N+](=O)[O-])Nc1ccc(Cl)cn1,/,/,/,/,/,5
O=C1/C(=C\c2cc([N+](=O)[O-])cc(Br)c2O)SC(=S)N1c1cccc(Cl)c1,/,/,/,/,/,101*
c1ccc(CSc2nc3ccccc3s2)nc1,/,/,/,/,/,-3
SMILES,Pyk2 oligo antag,HEK293 NFkB inh,AP complement,PLK1 inh,PLK1 PBD inh,HePTP inh
COCCn1c(C)cc(C(=O)CSc2nnc(C)s2)c1C,0.86,46*,12,/,/,2
CCc1cccc(NC(=O)c2cnccn2)c1,/,/,/,/,/,-10
COc1ccc(N2CCN(C(c3cc(OC)ccc3OC)c3nnnn3Cc3ccco3)CC2)cc1 (centres undefined),-3.2*,5,1,/,/,4
COc1ccc(C2C(C(=O)OCCOc3ccccc3)=C(C)NC3=C2C(=O)CC(C)(C)C3)c(OC)c1 (centres undefined),/,/,/,/,/,-6
c1ccc(-c2noc(-c3ccc4ccccc4c3)n2)nc1,-1,75*,15,/,/,0
Cc1csc(C(=O)O)c1-n1cccc1,-0.04,/,/,55*,29,/
CCOC(=O)COc1ccc(/C=C(/C#N)C(=O)Nc2cccc(Br)c2)cc1,/,/,/,/,/,-2
Cc1cccc(NC(=O)C2CCN(S(=O)(=O)c3cccc4nsnc34)CC2)n1,0.14,-15,17,4,-3,8
O=C(NCCC(c1ccccc1)c1ccccc1)C(F)(F)F,/,/,/,/,/,-17
C=CCN1C(=O)/C(=C\c2ccc(-c3ccc([N+](=O)[O-])cc3C)o2)C(=O)NC1=S,/,/,/,/,/,103*
CC(C)(C)c1ccc(-c2nnc(NC(=O)Nc3ccccc3)s2)cc1,/,/,/,/,/,-10
O=[N+]([O-])c1cccc(S(=O)(=O)NCc2ccncc2)c1,/,/,/,/,/,103*
Cc1ccc2c(c1)C(=Cc1nc3ccccc3c(=O)n1-c1ccccc1[N+](=O)[O-])C(=O)N2,/,/,/,/,/,104*
O=c1cc(CN2CCN(S(=O)(=O)c3ccc4c(c3)OCCO4)CC2)c2ccc(O)cc2o1,-3.9*,/,/,-16,9,/
O=C(COC(=O)c1cccnc1)c1ccc(Cl)cc1,-0.18,12,1,-2,16,-4
COC(=O)Nc1nc2c(s1)CCCC2,-0.58,13,19,/,/,13
COc1ccc(N(CC(=O)Nc2cccc(C)c2C)S(=O)(=O)c2c(C)n[nH]c2C)cc1,-3.3*,7,5,7,-20,0
CC1(C)CC(=O)c2sc(NC(=O)c3ccccc3Cl)nc2C1,/,/,/,/,/,-11
O=C(Cc1ccccc1)Nc1ccc2nn(-c3ccc(F)cc3)nc2c1,/,/,/,/,/,31
O=C1N=C(N2CCN(C3=NC(=O)/C(=C\c4ccc(O)cc4)S3)CC2)S/C1=C\c1ccc(O)cc1,/,/,/,/,/,11
CCn1cc(C(=O)N2CCCCC2)c(=O)c2cc(S(=O)(=O)N3CCC(C)CC3)ccc21,0.7,20,5,50*,-5,-10
O=[N+]([O-])c1cc2c(cc1C=Nc1ccc(F)cc1)OCO2,/,/,/,/,/,17
COc1ccccc1/C=N/NC(=O)CSc1ccccn1,/,/,/,/,/,-7
O=C(CCCCCN1C(=O)C2C3C=CC(C3)C2C1=O)Nc1nccs1 (centres undefined),/,2,9,62*,-9,7
O=C(c1cc(=O)[nH]c2ccccc12)N1CCN(S(=O)(=O)c2ccc3ccccc3c2)CC1,-3.3*,/,/,-4,-12,/
SMILES,Pyk2 oligo antag,HEK293 NFkB inh,AP complement,PLK1 inh,PLK1 PBD inh,HePTP inh
COc1ccc(/C=C2\SC(=O)N(CCC(=O)N3CCOCC3)C2=O)cc1OC,/,/,/,/,/,104*
Cc1cc(C(C#N)c2ccccc2)n2ncnc2n1 (centres undefined),-0.02,-2,-5,53*,-6,8
Cc1nn(C)c(C)c1CNC(=O)c1cnn2c1NC(c1ccccc1)CC2C(F)(F)F (centres undefined),-1.1,25,11,-12,-21,4
O=C1C(=O)c2c(C(=O)c3ccccc3)coc2-c2ccccc21,-3.6*,/,/,-12,3,/
Cc1ccccc1N1CCN(S(=O)(=O)c2ccccc2)CC1,-3.1*,/,/,-16,-14,/
O=C(/C=C\c1ccccc1)Nc1ccc2nn(-c3ccc(F)cc3)nc2c1,/,/,/,/,/,61*
C=CCN1C(=O)/C(=C\c2ccc(-c3ccc([N+](=O)[O-])cc3Br)o2)C(=O)NC1=S,/,/,/,/,/,98*
CN1C(=S)SC(N(O)C(=O)Nc2cccc3ccccc23)C1(C)C (centres undefined),-3.8*,/,/,-5,-9,/
